The subject of assay [1] is T47D. The assay is described as follows: Antiproliferative activity against T47D cells at 12. 7 uM. Type of assay: functional, Homo sapiens.
The species named for assay [2] is Homo sapiens. The assay is described as follows: Inhibition of hypoxia-induced HIF1 activation at 12. 7 uM. Summed up: (§1)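 HIF-1 activity was read in transfected cells by a luciferase reporter after a 16 h compound exposure under hypoxia (1% O2:5% CO2:94% N2). Normoxic (5% CO2:95% air) and hypoxia-mimetic (10 µM 1,10-phenanthroline) conditions were run alongside.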

Assay [3] relates to DU-145. Description: Antiproliferative activity against human DU145 cells under normoxic condition. It counts as functional, cell-based. Summed up:
(§2)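 Human prostate (DU145, PC-3) and breast (MCF-7, MDA-MB-231, T47D) carcinoma cells were grown in DMEM/F12 with 10% FCS and Pen/Strep. They were seeded at 30,000 cells/well and left overnight. Compound was added with DMSO up to 0.6% final, and plates went 48 h at 37 °C, hypoxic (1% O2:5% CO2:94% N2) or normoxic (5% CO2:95% air). Read-out was neutral red, A540 corrected at 630 nm, in quadruplicate.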

The test system of assay [4] is MDA-MB-231. The assay is described as follows: Antiproliferative activity against human MDA-MB-231 cells under normoxic condition. It counts as functional, cell-based. An outline of the steps: as §2
For assay [5], the system named is T47D. The assay is described as follows: Antiproliferative activity against human T47D cells under normoxic condition. Type of assay: functional, cell-based. Summed up: as §2
Assay [6] concerns DU-145. The assay is described as follows: Antiproliferative activity against human DU145 cells under hypoxic condition. It counts as functional, cell-based. An outline of the steps:
as §2

Assay [7] relates to PC-3. The assay is described as follows: Antiproliferative activity against human PC3 cells under normoxic condition. It counts as functional, cell-based. An outline of the steps:
as §2

In assay [8] the test system is MDA-MB-231. The assay is described as follows: Antiproliferative activity against human MDA-MB-231 cells under hypoxic condition. It counts as functional, cell-based. An outline of the steps:
as §2

The subject of assay [9] is MCF7. The assay is described as follows: Antiproliferative activity against human MCF7 cells under hypoxic condition. It counts as functional, cell-based. An outline of the steps:
as §2

For assay [10], the system named is MCF7. The assay is described as follows: Antiproliferative activity against human MCF7 cells under normoxic condition. It counts as functional, cell-based. Summed up: as §2
The test system of assay [11] is PC-3. The assay is described as follows: Antiproliferative activity against human PC3 cells under hypoxic condition. Type of assay: functional, cell-based. Summed up:
as §2

Assay [12] concerns T47D. The assay is described as follows: Antiproliferative activity against human T47D cells under hypoxic condition. It counts as functional, cell-based. Summed up:
as §2

For assay [13], the system named is MDA-MB-231. Description: Antiproliferative activity against human MDA-MB-231 cells at 0.3 uM. It counts as functional, cell-based. An outline of the steps:
as §2

The test system of assay [14] is T47D. Description: Antiproliferative activity against T47D cells after 16 hrs at 12. 7 uM. It counts as functional, Homo sapiens.
Assay [15] concerns T47D. Description: Antiproliferative activity against T47D cells at 1.27 uM. To be noted: Homo sapiens. It counts as functional, cell-based.
The species entered for assay [16] is Homo sapiens. The assay is described as follows: Inhibition of hypoxia induced HIF-1 activation at 1.27 uM. Summed up:
as §1

The values that follow come from ChEMBL document CHEMBL1139850, “Hypoxia-selective antitumor agents: norsesterterpene peroxides from the marine sponge Diacarnus levii preferentially suppress the growth of tumor cells under hypoxic conditions” (J Nat Prod, 2007).

SMILES strings stand for the structures. Calls of active or inactive are those of the source. No cut-off for these calls is given here.

Regarding `COC(=O)[C@@H](C)[C@H]1CC[C@](C)(CCCC(C)CCC2=C(C)CCCC2(C)C)OO1` (relative stereo) [DIACARNOXIDE C], the Activity entry with T47D [1] was “<=30%”. In the assay filed under Homo sapiens [2], the inhibition (commonly the percentage by which the read-out fell short of the control) is less than 30%.
As for `C=C1CCCC(C)(C)C1CCC(C)CCC[C@@]1(C)CC[C@H]([C@H](C)C(=O)OC)OO1` (relative stereo) [DIACARNOXIDE A], the IC50 (in general, the concentration that gives 50% inhibition) in the assay with DU-145 [3] was more than 30 µM; in the assay on MDA-MB-231 [4], 17.8 µM; with T47D [5], 14.7 µM; in the assay with DU-145 [6], more than 30 µM; with PC-3 [7], more than 30 µM; in the assay on MDA-MB-231 [8], 17.8 µM. Moreover, the IC50 with MCF7 [9] was more than 30 µM; in the assay on MCF7 [10], more than 30 µM; in the assay on PC-3 [11], more than 30 µM; in the assay with T47D [12], 26.9 µM. Also, in the assay on T47D [1], the Activity entry was “<=30%”. Further, the inhibition in the assay listed under Homo sapiens [2] is less than 30%.
As for `C=C1CCCC(C)(C)C1CCC(C)CCC[C@@]1(C)CC[C@H]([C@H](C)C(=O)O)OO1` (relative stereo) [DIACARNOXIDE B], the IC50 is 6.6 µM in the assay on DU-145 [3]; 13.3 µM in the assay on MDA-MB-231 [4]; 5.6 µM in the assay with T47D [5]; 5.3 µM in the assay on DU-145 [6]; 16.7 µM in the assay on PC-3 [7]; 5.6 µM with MDA-MB-231 [8]. In addition, the IC50 came to 6.6 µM in the assay on MCF7 [9], 13.8 µM in the assay with MCF7 [10], 12.9 µM with PC-3 [11] and 6 µM with T47D [12]. Also, in the assay on MDA-MB-231 [13], the outcome was Active. In the assay with T47D [14], this compound had an Activity of 97%. This compound displayed an inhibition in the assay filed under Homo sapiens [2] of 95%. Moreover, the result with T47D [15] and in the assay listed under Homo sapiens [16] was inactive.
Regarding `COC(=O)[C@@H](C)[C@H]1CC[C@](C)(CCC/C(C)=C/CC2C(C)=CCCC2(C)C)OO1` (relative stereo) [DIACARNOXIDE D], the Activity result in the assay on T47D [1] is recorded as “<=30%”. This compound also showed an inhibition in the assay listed under Homo sapiens [2] of less than 30%.
